Where “and” joins values, the source holds several entries; their conditions need not be identical. Identical values can stand only once.
Experiments:
[1] = biological target: 5-hydroxytryptamine receptor 2A (Rattus norvegicus) (UniProt P14842); test: Effectiveness in blocking 5-HT2A receptor-mediated contractions of rat tail artery; format: functional, tissue-based
In short: (§1)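 Endothelium-denuded rat ventral caudal artery segments (4–5 mm), isometric, resting force 5 mN. Segments were primed once with 5-HT 1 μM during 120 min equilibration. Prazosin 30 nM and cocaine 6 μM were present throughout. Two cumulative 5-HT curves were run 60 min apart, the second after 30–60 min with antagonist. pKP by Marano–Kaumann; pA2 by Schild or as apparent pA2. Mean ± SEM, n segments, ≥2 animals.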

[2] = Specificity towards 5-HT2A receptor to that of alpha-1 adrenoceptor.; format: functional
[3] = biological target: T1, Adrenergic receptor alpha-1 (Rattus norvegicus, UniProt P15823+P23944+P43140); test: Ability to block alpha-1 adrenergic receptor-mediated contractions of rat aorta.; format: functional
T1 sequence (P15823 whole entry): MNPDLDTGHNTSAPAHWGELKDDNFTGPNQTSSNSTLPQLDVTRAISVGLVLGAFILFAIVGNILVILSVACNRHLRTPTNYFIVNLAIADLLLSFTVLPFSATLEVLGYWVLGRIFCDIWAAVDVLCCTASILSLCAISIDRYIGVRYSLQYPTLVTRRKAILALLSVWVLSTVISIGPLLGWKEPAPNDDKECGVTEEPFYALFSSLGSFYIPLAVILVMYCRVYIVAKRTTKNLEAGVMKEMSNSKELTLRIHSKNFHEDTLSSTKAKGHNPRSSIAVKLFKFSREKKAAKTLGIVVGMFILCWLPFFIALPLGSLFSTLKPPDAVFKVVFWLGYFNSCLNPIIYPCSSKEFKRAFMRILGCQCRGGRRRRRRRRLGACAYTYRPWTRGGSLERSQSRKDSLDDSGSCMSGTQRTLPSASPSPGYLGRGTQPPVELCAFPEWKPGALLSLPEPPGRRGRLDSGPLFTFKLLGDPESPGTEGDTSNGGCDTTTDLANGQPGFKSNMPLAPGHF
T1 sequence (P23944 whole entry): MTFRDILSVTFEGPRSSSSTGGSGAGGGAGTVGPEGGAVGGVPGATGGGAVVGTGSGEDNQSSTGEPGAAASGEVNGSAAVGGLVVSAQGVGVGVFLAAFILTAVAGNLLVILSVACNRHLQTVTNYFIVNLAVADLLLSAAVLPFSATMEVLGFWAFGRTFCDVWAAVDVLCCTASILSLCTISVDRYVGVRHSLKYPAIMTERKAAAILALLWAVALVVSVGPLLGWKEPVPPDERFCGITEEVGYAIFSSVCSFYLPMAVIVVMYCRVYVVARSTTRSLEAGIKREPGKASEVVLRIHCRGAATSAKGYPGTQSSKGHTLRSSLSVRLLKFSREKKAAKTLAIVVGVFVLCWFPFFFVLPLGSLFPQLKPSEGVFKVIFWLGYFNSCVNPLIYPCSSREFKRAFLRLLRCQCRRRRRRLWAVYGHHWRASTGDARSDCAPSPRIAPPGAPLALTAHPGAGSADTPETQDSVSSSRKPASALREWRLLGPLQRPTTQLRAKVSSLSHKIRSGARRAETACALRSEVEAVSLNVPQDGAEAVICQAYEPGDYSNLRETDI
T1 sequence (P43140 whole entry): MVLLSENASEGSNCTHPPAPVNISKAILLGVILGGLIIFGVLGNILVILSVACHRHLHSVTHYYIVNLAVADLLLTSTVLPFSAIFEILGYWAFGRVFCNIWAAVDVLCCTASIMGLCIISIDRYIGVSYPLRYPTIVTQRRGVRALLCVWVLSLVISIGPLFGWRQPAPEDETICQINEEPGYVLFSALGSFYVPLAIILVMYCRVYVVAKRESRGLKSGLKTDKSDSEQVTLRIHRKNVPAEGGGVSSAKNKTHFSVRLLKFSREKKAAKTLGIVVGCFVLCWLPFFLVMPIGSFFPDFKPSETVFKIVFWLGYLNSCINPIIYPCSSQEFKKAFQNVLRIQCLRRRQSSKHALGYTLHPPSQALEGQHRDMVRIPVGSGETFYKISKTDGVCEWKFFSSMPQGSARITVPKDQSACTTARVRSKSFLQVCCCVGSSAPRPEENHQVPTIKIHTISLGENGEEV
In short: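 Endothelium-denuded rat thoracic aorta rings (4–6 mm) in modified Krebs-Henseleit, 37 °C, 95% O2/5% CO2, with (R,S)-propranolol 1 μM. Resting force 20 mN. During 140 min equilibration, rings were stimulated twice with (R)-phenylephrine 100 nM. Two cumulative phenylephrine contraction curves were run, without and then with antagonist added 30 min before.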

[4] = biological target: T2, 5-hydroxytryptamine receptor 2A (Rattus norvegicus, UniProt P14842); test: Blocking 5-HT2A receptor-mediated contractions of rat tail artery; format: functional, tissue-based; conditions: read-out: pA2 (converted); in short: as §1
T2 sequence (P14842 whole entry): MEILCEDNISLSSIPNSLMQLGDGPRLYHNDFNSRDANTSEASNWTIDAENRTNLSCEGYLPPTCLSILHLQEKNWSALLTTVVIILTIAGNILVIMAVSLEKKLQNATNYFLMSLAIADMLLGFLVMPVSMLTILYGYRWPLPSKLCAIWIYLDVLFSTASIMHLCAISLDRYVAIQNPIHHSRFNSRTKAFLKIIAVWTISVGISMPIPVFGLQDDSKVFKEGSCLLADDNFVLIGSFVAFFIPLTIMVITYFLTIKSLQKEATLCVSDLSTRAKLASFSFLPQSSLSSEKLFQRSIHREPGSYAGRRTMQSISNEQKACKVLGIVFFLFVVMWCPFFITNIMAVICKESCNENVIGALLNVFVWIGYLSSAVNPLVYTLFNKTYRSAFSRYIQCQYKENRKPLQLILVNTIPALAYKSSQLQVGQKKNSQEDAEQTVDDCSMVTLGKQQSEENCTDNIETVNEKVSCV

[5] = biological target: 5-hydroxytryptamine receptor 2A (Rattus norvegicus) (UniProt P14842); test: Intrinsic activity towards 5-HT2A receptor of rat tail artery; format: functional, tissue-based
In short: (§2)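 Endothelium-denuded rat caudal artery segments, resting force 5 mN, with prazosin 30 nM and cocaine 6 μM present. Two cumulative curves were run on each segment 60 min apart: first 5-HT, then the test agonist. pKP was taken from a Kenakin plot of equieffective 5-HT and agonist concentrations. Mean ± SEM from n segments, ≥2 animals.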

[6] = biological target: 5-hydroxytryptamine receptor 2A (Rattus norvegicus) (UniProt P14842); test: Relative potency towards 5-HT2A receptor of rat tail artery; format: functional, tissue-based; in short: as §2
[7] = biological target: T2, 5-hydroxytryptamine receptor 2A; test: Partial agonism at 5-HT2A receptor was evaluated in presence of ketanserin (3-10 nM) in isolated rat tail artery; format: functional, tissue-based; conditions: read-out: pA2 (converted)
In short: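 Rat caudal artery, endothelium removed, with prazosin 30 nM and cocaine 6 μM present. A 5-HT curve was followed after 60 min by a cumulative agonist curve, with ketanserin 3 nM added 30 min beforehand. The rightward shift was compared with that in control segments run without ketanserin.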

5-hydroxytryptamine receptor 2A (Rattus norvegicus), sequence (P14842 whole entry): as above

SMILES | pKp [1] | Specificity [2] | pA2 [3] | Kb [4] [nM] | Intrinsic activity [5] | Relative potency [6] [%] | Kb [7] [nM]
CN1C[C@H](COC(=O)C2CCCC2)C[C@@H]2c3cccc4[nH]cc(c34)C[C@H]21.O=C(O)/C=C\C(=O)O | 7.5 | 35 | 5.95 | – | – | – | –
CC(C)n1cc2c3c(cccc31)[C@H]1C[C@@H](COC(=O)C3CCCC3)CN(C)[C@@H]1C2.O=C(O)/C=C\C(=O)O | – | 933 | 4.68 | 22.4 | – | – | –
CC1=C[C@@H]2c3cccc4c3c(cn4C(C)C)C[C@H]2N(C)C1.O=C(O)/C=C\C(=O)O | – | 316 | 6.34 | 1.45 | – | – | –
CC(C)n1cc2c3c(cccc31)[C@H]1C[C@@H](C)CN(C)[C@@H]1C2.O=C(O)/C=C\C(=O)O | – | 63 | 6.7 | 3.16 | – | – | –
CN1C[C@H](COC(=O)C2CCCC2)C=C2c3cccc4[nH]cc(c34)C[C@H]21.O=C(O)/C=C\C(=O)O | 7.4 and 7.27 | 120 | 5.32 | – | 0.11 | 128 | 0.741
CC(C)n1cc2c3c(cccc31)[C@H]1C[C@@H](COC(=O)C3CCCCCC3)CN(C)[C@@H]1C2.O=C(O)/C=C\C(=O)O | – | 186 | 4.78 | 89.1 | – | – | –
CN1C[C@H](COC(=O)C2CC2)C[C@@H]2c3cccc4[nH]cc(c34)C[C@H]21.O=C(O)/C=C\C(=O)O | 7.67 | 3 | 7.2 | – | – | – | –
CC(C)n1cc2c3c(cccc31)[C@H]1C=C(COC(=O)C3CCCCCC3)CN(C)[C@@H]1C2.O=C(O)/C=C\C(=O)O | – | > 1860 | < 4.5 | 17 | – | – | –
CC(C)n1cc2c3c(cccc31)[C@H]1C[C@@H](COC(=O)C3CCCCC3)CN(C)[C@@H]1C2.O=C(O)/C=C\C(=O)O | – | 355 | 4.59 | 72.4 | – | – | –
COC1CCC(C(=O)OCC2=C[C@@H]3c4cccc5[nH]cc(c45)C[C@H]3N(C)C2)CC1.O=C(O)/C=C\C(=O)O (some centres not stated) | – | 12 | 6.32 | 47.9 | – | – | –
CN1C[C@H](COC(=O)C2CCCCCC2)C=C2c3cccc4[nH]cc(c34)C[C@H]21.O=C(O)/C=C\C(=O)O | 6.71 and 6.35 | 95 | 4.73 | – | 0.18 | 14 | 0.776
CC(C)n1cc2c3c(cccc31)[C@H]1C=C(COC(=O)C3CCCC3)CN(C)[C@@H]1C2.O=C(O)/C=C\C(=O)O | – | 1440 | 4.89 | 8.91 | – | – | –
CO[C@H]1CC[C@H](C(=O)OCC2=C[C@@H]3c4cccc5[nH]cc(c45)C[C@H]3N(C)C2)CC1.O=C(O)/C=C\C(=O)O | – | 17 | 6 | 57.5 | – | – | –
CN1C[C@H](CO)C=C2c3cccc4[nH]cc(c34)C[C@H]21 | 6.88 | – | – | – | 0.18 | 74 | 0.794
CN1CC(COC(=O)C2CCCC2)=C[C@@H]2c3cccc4[nH]cc(c34)C[C@H]21.O=C(O)/C=C\C(=O)O | – | 21 | 5.99 | 49 | – | – | –
CC(C)n1cc2c3c(cccc31)[C@H]1C=C(COC(=O)C3CCCCC3)CN(C)[C@@H]1C2.O=C(O)/C=C\C(=O)O | – | 1410 | 4.65 | 15.8 | – | – | –

SMILES | pKp [1] | Specificity [2] | pA2 [3] | Kb [4] [nM] | Intrinsic activity [5] | Relative potency [6] [%] | Kb [7] [nM]
CC(C)n1cc2c3c(cccc31)[C@H]1C=C(COC(=O)C3CCC3)CN(C)[C@@H]1C2.O=C(O)/C=C\C(=O)O | – | 2180 | 4.69 | 9.33 | – | – | –
CO[C@H]1CC[C@H](C(=O)OCC2=C[C@@H]3c4cccc5c4c(cn5C(C)C)C[C@H]3N(C)C2)CC1.O=C(O)/C=C\C(=O)O | – | 2880 | 4.67 | 7.41 | – | – | –
CC(C)n1cc2c3c(cccc31)C1=C[C@@H](COC(=O)C3CC3)CN(C)[C@@H]1C2.O=C(O)/C=C\C(=O)O | – | 4570 | 5.08 | 1.82 | – | – | –
CC(C)n1cc2c3c(cccc31)C1=C[C@@H](COC(=O)C3CCC3)CN(C)[C@@H]1C2.O=C(O)/C=C\C(=O)O | – | 2950 | 4.75 | 6.03 | – | – | –
CN1C[C@H](COC(=O)C2CCCCC2)C[C@@H]2c3cccc4[nH]cc(c34)C[C@H]21.O=C(O)/C=C\C(=O)O | 7.34 | 52 | 5.62 | – | – | – | –
CC(C)n1cc2c3c(cccc31)C1=C[C@@H](COC(=O)C3CCCC3)CN(C)[C@@H]1C2.O=C(O)/C=C\C(=O)O | – | 4790 | 4.57 | 5.62 | – | – | –
CN1CC(COC(=O)C2CCCCCC2)=C[C@@H]2c3cccc4[nH]cc(c34)C[C@H]21.O=C(O)/C=C\C(=O)O | – | 832 | 5.05 | 10.7 | – | – | –
CN1C[C@H](COC(=O)C2CC2)C=C2c3cccc4[nH]cc(c34)C[C@H]21.O=C(O)/C=C\C(=O)O | – | 55 | 6.66 | – | 0.21 | 331 | 0.741
CN1C[C@H](COC(=O)C2CCCCCC2)C[C@@H]2c3cccc4[nH]cc(c34)C[C@H]21.O=C(O)/C=C\C(=O)O | 7.1 | 174 | 4.86 | – | – | – | –
COC1CCC(C(=O)OCC2=C[C@@H]3c4cccc5c4c(cn5C(C)C)C[C@H]3N(C)C2)CC1.O=C(O)/C=C\C(=O)O (some centres not stated) | – | 1260 | 4.84 | 11.5 | – | – | –
CC(C)n1cc2c3c(cccc31)[C@H]1C[C@@H](COC(=O)C3CCC3)CN(C)[C@@H]1C2.O=C(O)/C=C\C(=O)O | – | 2950 | 4.59 | 8.71 | – | – | –
CN1CC(COC(=O)C2CCCCC2)=C[C@@H]2c3cccc4[nH]cc(c34)C[C@H]21.O=C(O)/C=C\C(=O)O | – | 32 | 5.89 | 39.8 | – | – | –
CC(C)n1cc2c3c(cccc31)C1=C[C@@H](COC(=O)C3CCCCC3)CN(C)[C@@H]1C2.O=C(O)/C=C\C(=O)O | – | 1410 | 4.77 | 12 | – | – | –
CN1CC(COC(=O)C2CCC2)=C[C@@H]2c3cccc4[nH]cc(c34)C[C@H]21.O=C(O)/C=C\C(=O)O | – | 5 | 6.42 | 77.6 | – | – | –
CN1C[C@H](COC(=O)C2CCC2)C[C@@H]2c3cccc4[nH]cc(c34)C[C@H]21.O=C(O)/C=C\C(=O)O | 7.3 | 5 | 6.59 | – | – | – | –

Reference: ChEMBL document CHEMBL1132168, “Cycloalkanecarboxylic esters derived from lysergol, dihydrolysergol-I, and elymoclavine as partial agonists and antagonists at rat 5-HT2A receptors: pharmacological evidence that the indolo[4,3-fg]quinoline system of the ergolines is responsible for high 5-HT2A receptor affinity” (J Med Chem, 1999)
